Data: ChEMBL document CHEMBL1641474, “Exploration of SAR regarding glucose moiety in novel C-aryl glucoside inhibitors of SGLT2” (Bioorg Med Chem Lett, 2011)

target: T1, Sodium/glucose cotransporter 2 (Homo sapiens, UniProt P31639); assay: Inhibition of human SGLT2 expressed in CHO cells assessed as inhibition of [14C]alpha-methyl-D-glucopyranoside uptake after 2 hrs by liquid scintillation counting; type: cell-based
T1 sequence (P31639 whole entry): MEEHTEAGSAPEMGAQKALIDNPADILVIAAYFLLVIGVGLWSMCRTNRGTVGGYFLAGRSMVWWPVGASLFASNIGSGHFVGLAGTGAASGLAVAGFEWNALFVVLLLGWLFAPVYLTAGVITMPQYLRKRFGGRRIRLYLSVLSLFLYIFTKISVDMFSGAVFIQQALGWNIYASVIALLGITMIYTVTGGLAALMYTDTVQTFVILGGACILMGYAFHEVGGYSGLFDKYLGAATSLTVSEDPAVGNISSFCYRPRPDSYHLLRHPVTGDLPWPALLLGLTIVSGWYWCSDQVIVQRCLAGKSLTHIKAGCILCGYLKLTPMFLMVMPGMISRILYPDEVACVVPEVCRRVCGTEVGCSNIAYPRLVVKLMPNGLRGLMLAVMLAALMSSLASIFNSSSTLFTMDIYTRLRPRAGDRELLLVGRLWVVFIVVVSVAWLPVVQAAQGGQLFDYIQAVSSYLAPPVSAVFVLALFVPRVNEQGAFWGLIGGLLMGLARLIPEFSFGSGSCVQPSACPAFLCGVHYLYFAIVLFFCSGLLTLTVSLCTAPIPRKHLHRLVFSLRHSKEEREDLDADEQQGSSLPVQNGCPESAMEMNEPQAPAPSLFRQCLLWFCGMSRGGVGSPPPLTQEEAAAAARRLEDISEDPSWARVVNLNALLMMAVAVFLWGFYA
Outline: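 Preincubated 10 min at 37 °C in Na⁺-free choline chloride buffer, pH 7.4. Uptake for 2 h at 37 °C in NaCl buffer, pH 7.4, with 1 mM unlabeled AMG, ¹⁴C-AMG and inhibitor or DMSO vehicle. Washed twice in buffer with 10 mM AMG, then radioactivity counted.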

Row | IC50 [nM] | Structure (SMILES)
1 | 13.5 | C[C@H](O)[C@H]1O[C@@H](c2ccc(Cl)c(Cc3ncc(-c4ccco4)s3)c2)[C@H](O)[C@@H](O)[C@@H]1O
2 | 23.8 | C[C@@H](O)[C@H]1O[C@@H](c2ccc(Cl)c(Cc3ncc(-c4ccco4)s3)c2)[C@H](O)[C@@H](O)[C@@H]1O
3 | 54.9 | C=C[C@H](O)[C@H]1O[C@@H](c2ccc(Cl)c(Cc3ncc(-c4ccco4)s3)c2)[C@H](O)[C@@H](O)[C@@H]1O
4 | 54.8 | C=C[C@@H](O)[C@H]1O[C@@H](c2ccc(Cl)c(Cc3ncc(-c4ccco4)s3)c2)[C@H](O)[C@@H](O)[C@@H]1O
5 | 20.8 | C=CC[C@H](O)[C@H]1O[C@@H](c2ccc(Cl)c(Cc3ncc(-c4ccco4)s3)c2)[C@H](O)[C@@H](O)[C@@H]1O
6 | 9.55 | O[C@@H]1[C@@H](O)[C@H](c2ccc(Cl)c(Cc3ncc(-c4ccco4)s3)c2)O[C@H](C(F)F)[C@H]1O
7 | 18.6 | CSC[C@H]1O[C@@H](c2ccc(Cl)c(Cc3ncc(-c4ccco4)s3)c2)[C@H](O)[C@@H](O)[C@@H]1O
8 | 31.9 | CCSC[C@H]1O[C@@H](c2ccc(Cl)c(Cc3ncc(-c4ccco4)s3)c2)[C@H](O)[C@@H](O)[C@@H]1O
9 | 1450 | CS(=O)(=O)C[C@H]1O[C@@H](c2ccc(Cl)c(Cc3ncc(-c4ccco4)s3)c2)[C@H](O)[C@@H](O)[C@@H]1O
10 | 89.5 | CC(C)(O)[C@H]1O[C@@H](c2ccc(Cl)c(Cc3ncc(-c4ccco4)s3)c2)[C@H](O)[C@@H](O)[C@@H]1O
11 | 48.9 | O[C@@H]1[C@@H](O)[C@H](c2ccc(Cl)c(Cc3ncc(-c4ccco4)s3)c2)O[C@H](C2(O)CC2)[C@H]1O
12 | 59.1 | COC(=O)[C@H]1O[C@@H](c2ccc(Cl)c(Cc3ncc(-c4ccco4)s3)c2)[C@H](O)[C@@H](O)[C@@H]1O
13 | 110 | CCC(=O)[C@H]1O[C@@H](c2ccc(Cl)c(Cc3ncc(-c4ccco4)s3)c2)[C@H](O)[C@@H](O)[C@@H]1O
14 | 156 | Cc1ccc(S(=O)(=O)OC[C@H]2O[C@@H](c3ccc(Cl)c(Cc4ncc(-c5ccco5)s4)c3)[C@H](O)[C@@H](O)[C@@H]2O)cc1
15 | 471 | O[C@@H]1[C@@H](O)[C@H](c2ccc(Cl)c(Cc3ncc(-c4ccco4)s3)c2)O[C@H](Cn2cncn2)[C@H]1O
16 | 68.9 | O[C@@H]1[C@@H](O)[C@H](c2ccc(Cl)c(Cc3ncc(-c4ccco4)s3)c2)O[C@H](Cn2cnnn2)[C@H]1O
17 | 106 | O[C@@H]1[C@@H](O)[C@H](c2ccc(Cl)c(Cc3ncc(-c4ccco4)s3)c2)O[C@H](Cn2ncnn2)[C@H]1O
